# The list is not random: actives were taken first. Their share in the collection is about 4.1%.
# KCC2 mod: KCC2 cotransporter modulators, thallium flux, primary screen, cell-based, HEK293 KCC2, FluoZin-2 fluorescence, MLSMR. AID 1456, 2008. KCC2 cells, thallium flux FluoZin-2 fluorescence. B-score of Tl+ flux slope (higher = more flux/activation; lower = inhibition) at 10 µM. 190,000 compounds, 2.2% hits;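 active = thallium flux slope and its plate-corrected score both differing from the plate sample mean at a set confidence after two filtering rounds, in either direction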;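 note: slope of fluorescence scaled to starting intensity during 10 to 20 s after thallium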
# KCNQ1 block: inhibitors of human KCNQ1 channel, primary screen, cell-based, thallium flux, high-throughput; 310,000 compounds, 1.3% hits; B-score at 10 µM; CHO-K1 KCNQ1, FluxOR thallium flux fluorescence; active compounds read high;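 active = compounds whose thallium flux B-score, printed positive for inhibition, exceeds three library SD while starting fluorescence stays within three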;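 note: channel opened by potassium depolarization with thallium stimulus after 20 min compound exposure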
# KCNQ1 act: potentiators or activators of KCNQ1 channel, primary screen, cell-based, thallium flux, high-throughput. Potassium voltage-gated channel subfamily KQT member 1 (Homo sapiens), P51787. CHO-K1 KCNQ1, thallium flux FluxOR fluorescence; active compounds read high. B-score at 10 µM. 310,000 compounds, 0.35% hits;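 active = fluorescence ratio B-score, a plate-corrected score, at least three library SD, with initial intensity B-score within 5 SD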
#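 assay system = CHO-K1 cells stably expressing KCNQ1 | medium = assay buffer, equal DMSO in all wells | timing = 37 °C overnight plating, 90-min dark dye load, 20-min compound pretreatment | measured by = kinetic FluxOR thallium fluorescence, 10-s 1-Hz baseline, 110-s post-stimulus read | measure = fluorescence change relative to baseline, converted to B score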
# hERG protect: hERG rescue from dofetilide block, primary screen, cell-based, CHO-hERG, FluxOR thallium flux, dofetilide IC70; Voltage-gated inwardly rectifying potassium channel KCNH2 (Homo sapiens), Q12809; AID 1511, 2009; dofetilide IC70 present; activation (rescue from dofetilide block), less the hit threshold, % at 10 µM; 310,000 compounds, 0.51% hits;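 active = activation above the mean of controls blocked by dofetilide plus 5 SD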;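 note: thallium influx through hERG after potassium depolarization seen as dye fluorescence rise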
# KCNK3 block: human KCNK3 channel inhibitors, primary screen, CHO cells, FluxOR thallium flux, B-score | B-score at 10 µM | FluxOR fluorescence; active compounds read low | Potassium channel subfamily K member 3 (Homo sapiens), O14649 | 340,000 compounds, 0.84% hits | AID 602410, 2012;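 active = B-score under library mean minus 4 SD, starting fluorescence ratio at most library mean plus 5 SD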;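 note: more negative B-score means stronger inhibition of thallium flux through KCNK3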
# KCNK9 block: KCNK9 potassium channel inhibitors, primary screen, HEK293 cells, thallium flux; 310,000 compounds, 1.2% hits; Potassium channel subfamily K member 9 (Homo sapiens), Q9NPC2; B-score at 10 µM; FluxOR thallium flux fluorescence; active compounds read low;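 active = ratio B-score over 3 SD below the library mean, with starting fluorescence within 5 SD of its mean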;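 note: negative B-score means less thallium flux so channel inhibition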
# KCNK9 inh conf: KCNK9 potassium channel inhibitors, confirmation, HEK293 cells, thallium flux, duplicate. shares compounds with KCNK9 block. FluxOR thallium flux fluorescence. inhibition, % at 10 µM. 4,900 compounds, 43% hits. AID 492992, 2010;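 active = thallium signal inhibited by more than 5 SD of the compound-free buffer control wells, on both duplicate plates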;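 note: 0% = assay buffer control wells without compound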
# Kir2-1 spec: mouse Kir2.1 channel inhibition, confirmation, selectivity assay for KCNK9 modulator project, cell-based, HEK293, thallium flux | shares compounds with KCNK9 block | Kir2.1 cells, FluxOR thallium flux fluorescence | inhibition, % at 10 µM | 4,900 compounds, 4% hits | AID 492993, 2010;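 active = thallium signal drop more than 5 SD beyond the mean of the no-compound control wells, seen in both duplicate plates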;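 note: signal is fluorescence rise after thallium addition divided by baseline fluorescence; plate controls were assay buffer only for no effect and full block by chlorpromazine control for full effect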
# Target sequence (P35561 whole entry, looked up): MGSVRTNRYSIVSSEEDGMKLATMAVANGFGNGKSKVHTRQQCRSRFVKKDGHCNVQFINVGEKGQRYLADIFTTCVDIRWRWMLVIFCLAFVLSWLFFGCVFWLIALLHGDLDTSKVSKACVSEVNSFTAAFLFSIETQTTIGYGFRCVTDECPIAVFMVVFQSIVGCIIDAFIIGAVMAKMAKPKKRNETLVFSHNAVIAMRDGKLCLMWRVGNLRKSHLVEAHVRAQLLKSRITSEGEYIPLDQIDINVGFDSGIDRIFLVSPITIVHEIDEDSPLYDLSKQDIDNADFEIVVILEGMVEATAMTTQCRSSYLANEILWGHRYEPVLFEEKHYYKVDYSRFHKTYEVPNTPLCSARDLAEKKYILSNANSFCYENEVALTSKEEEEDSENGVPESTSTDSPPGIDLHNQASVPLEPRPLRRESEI
# KCNK9 uninduced: thallium flux in non-induced HEK293 cells, confirmation, counter-screen for KCNK9 inhibitor project, cell-based, second counter screen, non-induced KCNK9-HEK293; shares compounds with KCNK9 block; FluxOR thallium flux; inhibition, % at 10 µM; 4,900 compounds, 40% hits;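 active = thallium signal drop beyond 5 SD of the untreated control mean, on both duplicate plates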;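 note: plate controls were buffer only IC0 wells for no effect and SID17386958 at its maximal inhibitory level for full effect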
# The depositor's hits bear a star; i = inactive; · = no result given.
SMILES,KCC2 mod,KCNQ1 block,KCNQ1 act,hERG protect,KCNK3 block,KCNK9 block,KCNK9 inh conf,Kir2-1 spec,KCNK9 uninduced
CCOc1ccc(CCNC(=O)CCOc2cc(C)ccc2C)cc1OCC,·,i,i,-4.1,i,i,i,i,33.5%*
Cc1cc(C)c2cc(C(=O)N3CCC(Cc4ccccc4)CC3)[nH]c2c1,1.61,i,i,-12.6,i,i,i,i,i
Clc1cccc(-c2cc3nc4c(c(NCc5ccco5)n3n2)CCCC4)c1,0.447,i,i,-11.7,i,-9.41*,29.5%*,i,32.5%*
CCOC(=O)c1cc(-c2ccccc2)sc1NC(=O)C(C)Sc1nnnn1C (stereo not drawn),-0.575,i,i,-14.2,i,-16.9*,61.0%*,i,36.5%*
O=C1CCC/C(=N\NC(=O)c2ccc(NS(=O)(=O)c3ccc(Br)cc3)cc2)C1,-0.00658,i,i,-9.4,i,i,·,·,·
Cc1c(C(=O)O)sc2nc(CSc3nnc(-c4ccc(F)cc4)n3C)[nH]c(=O)c12,·,i,i,-1.6,i,i,·,·,·
O=[N+]([O-])c1ccc(CN2CCN(c3ccc([N+](=O)[O-])cc3)CC2)cc1,·,i,i,-5.6,i,i,·,·,·
OC1(c2ccc(F)cc2)CSC(=Nc2cccnc2)N1Cc1ccco1 (stereo not drawn),-0.176,i,i,-21.6,i,i,·,·,·
Cc1nc(SCC(=O)NCc2ccco2)nc(C)c1C,0.379,i,i,-17.1,i,i,·,·,·
Cc1cc(C)c(S(=O)(=O)c2ccccc2)c(OC(=O)c2ccc(Cl)cc2Cl)n1,-0.00174,·,·,·,i,·,·,·,·
O=C(c1ccc(Cl)cc1)C1CCCN(Cc2cccn2-c2ccccn2)C1 (stereo not drawn),-0.407,i,i,-19.8,i,i,i,i,i
Cc1ccc(C)n1-c1nn(S(=O)(=O)c2cccc(C(F)(F)F)c2)c2cccc(F)c12,-0.905,i,i,0.1,i,-13.6*,60.0%*,i,30.5%*
CSc1ccc(C(=O)C2CCCN(Cc3cccc4nccnc34)C2)cc1 (stereo not drawn),-1.55,i,i,-18.1,i,i,i,i,i
O=C(COC(=O)c1cc([N+](=O)[O-])ccc1NCCO)Nc1cccc(S(=O)(=O)N2CCCC2)c1,·,i,i,-6.7,i,i,·,·,·
O=C(NCC1(N2CCOCC2)CCCCC1)c1cccc(S(=O)(=O)N2CCc3ccccc3C2)c1,-0.091,i,i,1.5,i,i,·,·,·
Cc1ccc(NC2Sc3ccccc3NC2=O)cc1 (stereo not drawn),0.752,i,i,-8.6,i,i,·,·,·
COC(=O)NC(=S)Nc1ccc(Oc2ccc(Cl)cc2)c(Cl)c1,·,i,i,2.9,i,i,·,·,·
COc1ccc(N2CCN(c3nc4c(c(=O)n(C)c(=O)n4C)n3CCCc3ccccc3)CC2)cc1,·,i,i,-4.3,i,i,·,·,·
Cn1c(C(=O)N2CCCC(C(=O)NCCCSC3CCCCC3)C2)cc2sccc21 (stereo not drawn),-0.982,i,i,-4.3,i,i,i,i,i

# Screens from PubChem.
